PLCb3 inh = blocks human PLC-beta3 enzyme activity. actives 0.18% (n = 370,000). AID 720704. Purified PLC-beta3, fluorogenic substrate, fluorescence. inhibition, % at 12.2 µM
ADAM10 inh = ADAM10 inhibition, QFRET primary screen. O14672. actives 0.62% (n = 370,000). inhibition, % at 7 µM. recombinant ADAM10, EDANS/DABCYL FRET peptide cleavage, 3 h;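 active = inhibition above a per-campaign cutoff equal to the mean of compounds falling between control-based bounds plus 3 SD, cut at about 20% in these data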
ADAM17 inh = ADAM17 inhibition, QFRET primary screen | recombinant ADAM17, EDANS/DABCYL FRET peptide cleavage | inhibition, % at 6.95 µM | actives 0.83% (n = 370,000) | AID 720648;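 active = inhibition above the mean of compounds lying between control limits plus 3 SD, set per campaign, cut at about 8.5% in these data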
Tb MetRS inh = blocks T. brucei methionyl-tRNA synthetase activity; inhibition, % at 11.9 µM; AID 624268; purified T. brucei MetRS, ATP depletion, Kinase-Glo luminescence; actives 0.4% (n = 360,000);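 active = inhibition above a per-plate cutoff of the control wells' mean inhibition plus 3 SD, cut at about 5.5% in these data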
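Assay system: T. brucei methionyl-tRNA synthetase, purified | Medium: HEPES buffer with MgCl2, KCl, DTT, spermine, BSA, pyrophosphatase | Compound: 11.9 µM single point | Incubation: 15 min enzyme-compound preincubation, 2 h reaction, 10 min detection, 25 °C | Measured by: Kinase-Glo luciferase luminescence reporting remaining unconsumed ATP | Measure: % inhibition normalized to control-well medians | Replication: Singlicate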
PLCg1 inh = blocks human PLC-gamma1 enzyme activity | actives 0.84% (n = 370,000) | inhibition, % at 12.2 µM | P19174 | purified PLC-gamma1, fluorogenic substrate, fluorescence | AID 720700; in the data active = inhibition above about 9.5%
PLCg1 ctr = counter-screen for PLC-beta3 inhibitors: inhibitors of human PLC-gamma1; actives 3.1% (n = 3,300); shares compounds with PLCg1 inh; purified PLC-gamma1, fluorogenic substrate, fluorescence; inhibition, % at 12.3 µM; in the data active = inhibition above about 9.5%
PLCbeta3 conf = human PLC-beta3 inhibition, confirmation; inhibition, % at 12.3 µM; purified PLC-beta3, fluorogenic substrate fluorescence; shares compounds with PLCg1 inh; actives 1% (n = 3,300)
Each line names hits and unclear results; the compound was inactive in the other large screens (follow-up assays come after a bar, where shown). This is a sample that favours compounds with a hit; in the whole collection about 2.3% have one here. Rule as the data show it, unless noted: active = inhibition above about 11%; inactive = the rest.

COc1ccc(Br)cc1/C=C/C(=O)c1ccc(NC(C)=O)cc1	none
CC1CCCN(S(=O)(=O)c2cccc(C(=O)NCCCN3CCCC3=O)c2)C1 (stereo unspecified)	none
CCC(C)NCCCCOc1ccc(Cl)cc1C (stereo unspecified)	PLCg1 inh 12 | PLCg1 ctr inactive | PLCbeta3 conf inactive
Cc1onc(-c2ccc(Cl)cc2)c1-c1ccn(S(=O)(=O)c2cccc(Cl)c2)n1	PLCg1 inh 9.8 (no result: Tb MetRS inh) | PLCg1 ctr inactive | PLCbeta3 conf inactive
CC(O)CN(CCC(N)=O)CCC(N)=O (stereo unspecified)	PLCg1 inh 10.1 | PLCg1 ctr inactive | PLCbeta3 conf inactive
COC(=O)CSc1nnc2n(-c3ccc(OC)cc3)c(=O)c3c4c(sc3n12)CCCCC4	PLCg1 inh 10 | PLCg1 ctr inactive | PLCbeta3 conf inactive
CCOc1ncccc1C(=O)N=c1sccn1C	PLCg1 inh 12 | PLCg1 ctr inactive | PLCbeta3 conf inactive
CCOC(=O)[C@]12CCCC=C1N(CCc1ccc(OC)c(OC)c1)C(=O)[C@H](CC(=O)N1CCCC1)C2	PLCg1 inh 12 | PLCg1 ctr inactive | PLCbeta3 conf inactive
C/C(=N\Nc1ccc(S(=O)(=O)N2CCOCC2)cc1[N+](=O)[O-])C(C)C	PLCg1 inh 10.2 | PLCg1 ctr inactive | PLCbeta3 conf inactive
O=C1OC(Nc2ncccn2)c2ccccc21 (stereo unspecified)	none
CC(=O)Nc1ccc(S(=O)(=O)NC2CC(=O)N(c3ccc(C)c(C)c3)C2)cc1 (stereo unspecified)	PLCg1 inh 12.4 | PLCg1 ctr inactive | PLCbeta3 conf inactive
CC(=O)Oc1ccc([C@@H]2COc3c(ccc4c3C=CC(C)(C)O4)C2)c(OC(C)=O)c1	none
O=C(CCn1c(=S)oc2ccccc21)Nc1cccc(O)c1	PLCb3 inh 12 | PLCg1 ctr inactive | PLCbeta3 conf inactive
CC1(C)CC(=O)N(CC(=O)N2CCN(Cc3ccc4c(c3)OCO4)CC2)c2ccccc2S1(=O)=O	none (no result: Tb MetRS inh)
CCC(CC)NC(=O)c1ccc(NS(=O)(=O)c2ccc3[nH]c(=O)[nH]c3c2)cc1	none
Cc1cccc(NC(=O)N2CCCC2C(=O)NCc2cccs2)c1 (stereo unspecified)	PLCg1 inh 11.6 | PLCg1 ctr inactive | PLCbeta3 conf inactive
CC(C)(C)OC(=O)CNC(=O)c1[nH]cnc1C(=O)NC1CCN(C(=O)OC(C)(C)C)CC1	none (no result: Tb MetRS inh)
COc1ccc(C(C)NCCC(c2ccc(OC(C)C)cc2)c2ccccc2OC)cc1 (stereo unspecified)	PLCg1 inh 16.4 | PLCg1 ctr inactive | PLCbeta3 conf inactive
Cc1ccc(NC(=O)c2nnn(CC(=O)Nc3ccccc3)c2N)cc1C	none
COc1ccc(N2CCN(C(=O)c3ccc4c(c3)CCN4S(=O)(=O)c3ccccc3)CC2)cc1	none
OCC[C@@H]1C[C@@H](O)[C@H](O)[C@]2(CCCO2)O1	PLCg1 inh 12 | PLCg1 ctr inactive | PLCbeta3 conf inactive
CCCCCC(=O)Nc1cccc(C2=NOC3(C2)C[C@H](C(N)=O)N(C(=O)CCCCC)C3)c1 (stereo partly specified)	none
COC(=O)C1=C(C(=O)OC)[C@@]2([C@H](Cc3ccc(C)cc3)Nc3ccccc3)C=C[C@@H]1O2	none (no result: Tb MetRS inh)
COc1ccc(CCNC(=O)Nc2nnc([C@@H]3C[C@H](O)[C@@H](CO)O3)s2)cc1OC	none
Cc1cc(C)cc(NC(=O)NCc2c(-c3ccccc3)noc2C)c1	none
Cc1onc(-c2ccccc2)c1NC(=O)N(CCC#N)Cc1cccs1	PLCg1 inh 10.0 | PLCg1 ctr inactive | PLCbeta3 conf inactive
COc1cccc(NC(=O)n2ncc3c(C)cccc32)c1	PLCg1 inh 10 | PLCg1 ctr inactive | PLCbeta3 conf inactive
C[C@@H]1CN([C@@H](C)CO)C(=O)CCCn2nncc2CO[C@@H]1CN(C)C(=O)Nc1ccnc(N2CCOCC2)c1	none
COc1cccc(C(=O)Nc2cccc(C(=O)N3CCOCC3)c2)c1	none
O=[N+]([O-])c1ccc(N=Nc2ccc(O)cc2O)cc1	none
O=C(NC1CCC1)O[C@H]1CC[C@@]23CCCN2C(=O)CCC[C@H]3C1	none (no result: Tb MetRS inh)
CCOc1ccc(NC(=O)C2CCCN2S(=O)(=O)c2ccc(OCC)cc2)cc1 (stereo unspecified)	PLCg1 inh 12 | PLCg1 ctr inactive | PLCbeta3 conf inactive
Cc1ccc(NC(=O)Cn2nnc(C(=O)NCc3ccccc3)c2N)cc1C	PLCg1 inh 11 | PLCg1 ctr inactive | PLCbeta3 conf inactive
O=C(O)c1cccc2c1C(=O)c1ccccc1-2	none
COC(=O)C1=C(C)N(Cc2ccc(Cl)cc2)C(=S)NC1c1ccc(Cl)cc1 (stereo unspecified)	none (no result: Tb MetRS inh)
COC(=O)c1ccc(CCc2cc(O)ccc2O)cc1	none (no result: PLCb3 inh, ADAM10 inh, ADAM17 inh, PLCg1 inh)
Cc1ccc(-n2cc(CN3CCC(O)(c4ccccn4)CC3)c(-c3ccc(F)cc3)n2)cc1	PLCg1 inh 9.8 | PLCg1 ctr inactive | PLCbeta3 conf inactive
Cc1ccc(S(=O)(=O)N2CCCC(C(=O)Nc3c(C)n(C)n(-c4ccccc4)c3=O)C2)cc1 (stereo unspecified)	none (no result: Tb MetRS inh)
CCCCn1nnc(NC(=O)c2ccc([N+](=O)[O-])cc2Cl)n1	none
O=C(O)c1ccc2c(c1Nc1ccccc1)C(=O)c1ccccc1C2=O	PLCg1 inh 10 | PLCg1 ctr inactive | PLCbeta3 conf inactive
CCN1CCN(S(=O)(=O)c2ccc(Cl)c(C(=O)N(C)CCOc3ccc(Cl)cc3)c2)CC1	none
N#Cc1cccc(C2CC(OCCF)=CC(=O)O2)c1 (stereo unspecified)	none
CCOc1ccc(-c2cc(C(=O)NC3CCCCC3)[nH]n2)c(C)c1	PLCb3 inh 12.3 | PLCg1 ctr inactive | PLCbeta3 conf inactive
COc1cc(/C=C/C(=O)N(C)CC(=O)Nc2ccccc2SC)cc(OC)c1OC	none
Cn1c(N)c(C(=O)COC(=O)c2cc(S(=O)(=O)N3CCOCC3)ccc2F)c(=O)n(C)c1=O	none
NC(Cc1ccc(C(F)(F)F)cc1)c1csc(NC(=O)Nc2ccccc2Cl)n1 (stereo unspecified)	none
O=P(Cc1cc[n+]([O-])cc1)(c1ccccc1)c1ccccc1	PLCb3 inh 11.3 | PLCg1 ctr inactive | PLCbeta3 conf inactive
NCCc1nnc(SCC(=O)Nc2ccc(Br)cc2)o1	none
O=C(Cn1nc(C(F)(F)F)c2c1CCCC2)N1CCOCC1	PLCg1 inh 9.6 | PLCg1 ctr inactive | PLCbeta3 conf inactive
O=C(CSc1nc2c(c(C(F)(F)F)n1)CCc1ccccc1-2)NCc1ccc(F)cc1	PLCb3 inh 12.9, PLCg1 inh 13.2 | PLCg1 ctr inactive | PLCbeta3 conf inactive
CCN1CCN(CCC(=O)Nc2ccc3c(c2)OCO3)CC1	PLCg1 inh 13 | PLCg1 ctr inactive | PLCbeta3 conf inactive
CCOC(=O)N1CCN(C(=O)C[C@@H]2C[C@@]3(C(=O)OCC)CCC=C3N(Cc3ccc4c(c3)OCO4)C2=O)CC1	PLCg1 inh 9.7 | PLCg1 ctr inactive | PLCbeta3 conf inactive
Cc1[nH]c2ccccc2c(=O)c1CN1CCCCC1	none
Cc1cccnc1NC(=O)c1ccc(S(=O)(=O)N2CCCCC2)cc1	PLCg1 inh 11 | PLCg1 ctr inactive | PLCbeta3 conf inactive
CC(Sc1ccccc1)C(=O)N/N=C/c1ccccc1 (stereo unspecified)	none

Screens (PubChem BioAssay)
